Reference: article PMC3404614 (Biochimica et Biophysica Acta, 2012)
“And” between values parts separate entries of the source, which are not always exact repeats. Equal values may be shown once. Read-outs that look alike come from different tables or passages of the source.

What was measured:
[1] = system: PKC; assay: Effect of PKC inhibition on CCK- and TPA-stimulated pY416 Yes phosphorylation; type: cell-based, rat
How it was run: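 Rat acini were pretreated with the PKC inhibitor GF109203X (5 µM) during preincubation, then incubated with 100 nM CCK (1 min) or 1 µM TPA (2.5 min) at 37 °C. Lysates were immunoprecipitated with anti-Yes and blotted for pY416 Src family and total Yes, quantified by densitometry. Results are expressed as % of control, mean ± S.E., n=4.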

[2] = system: Yes kinase; type: cell-based, rat; settings: for Yes pY416 phosphorylation, time course, 1 min: 1 min incubation; for tmax (Yes pY416 phosphorylation) / t1/2 (Yes pY416 phosphorylation): CCK (100 nM) or TPA (1 µM)
How it was run: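 Collagenase-dispersed rat acini were preincubated 2 h at 37 °C, then incubated with CCK (100 nM) or TPA (1 µM) for times up to 15 min. Yes was immunoprecipitated (4 µg anti-Yes, protein G, overnight 4 °C), then blotted for pY416 and total Yes and read by densitometry. Values are % of zero-time control, mean ± S.E., n=7, with t1/2 from curve fitting.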

[3] = system: Yes kinase; type: cell-based, rat; settings: for association of Yes with p125FAK, PYK2, PI3K, PKD, p130Cas, Shc and PKCδ (Co-IP) / association of Yes with Raf, Cbl or ERK1/2 (Co-IP): CCK 100 nM 2.5 min or TPA 1 µM 5 min; for association of Yes with p125FAK, PYK2, PI3K, PKD, p130Cas, Shc and PKCδ (Co-IP): 8 experiments; for association between Yes and PI3K / association of Yes with autophosphorylated forms pY397 p125FAK and pY402 PYK2: CCK or TPA; for direct association of Raf, Cbl or ERK1/2 with Yes, reverse Co-IP: Cbl or ERK1/2 antibodies, detection with Yes antibodies; for association of Yes with Cbl or Erk 1/2 (Co-IP), discussion / association of Yes with focal adhesion kinases, PKCδ, Shc, p130Cas, PI3K, PTEN and PKD (Co-IP): TPA and CCK, physiological and supramaximal concentrations
[4] = system: Lyn; settings: pancreatic acini; cited from earlier work
[5] = system: PKC-δ and Src; settings: PC-12 cells and parotid cells; cited from earlier work
[6] = system: endoplasmic reticulum Ca^2+-ATPase; assay: Effect of Ca2+ depletion on CCK- and TPA-stimulated pY416 Yes phosphorylation; type: cell-based, rat; settings: for inhibition of TPA-/CCK-stimulated Yes activation (thapsigargin, words): TPA and CCK as stimulants
[7] = system: [Ca^2+i] increase stimulated by CCK; settings: thapsigargin, calcium-free medium; cited from earlier work
[8] = system: Lyn; settings: cited from earlier work
[9] = system: Yes kinase; type: cell-based, rat
How it was run: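 Rat pancreatic acini were prepared by collagenase digestion, preincubated 2 h at 37 °C in HEPES buffer (pH 7.45), then exposed to graded concentrations of CCK or CCK-JMV at 37 °C. Yes was immunoprecipitated from lysates and immunoblotted for pY416 Src family, with total Yes as loading control, and quantified by densitometry.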

[10] = system: Yes; settings: cited from earlier work; for activation of Yes by EGF and PDGF: hepatocytes and fibroblasts
[11] = system: SFK; settings: cited from earlier work
[12] = system: Fyn; settings: cited from earlier work
[13] = system: Src; settings: cited from earlier work
[14] = system: Hck; settings: endothelial cells; cited from earlier work
[15] = system: adenylate cyclase; settings: cited from earlier work; for activation of PLC cascades or adenylate cyclase: pancreatic acinar cell; for adenylate cyclase activation: rat pancreatic acini
[16] = system: Akt; assay: pS473 Akt phosphorylation by pancreatic growth factors; type: cell-based; settings: rat pancreatic acini; data not shown
[17] = system: cSrc; settings: murine fibroblasts; cited from earlier work
[18] = system: CCK2 receptors; assay: CCK2 receptor ligands: pY416 Yes phosphorylation in rat pancreatic acini; type: cell-based; settings: gastrin 10 nM, 1 min
[19] = from CCK-JMV partial stimulation

Molecule: CN(C)CCCn1cc(C2=C(c3c[nH]c4ccccc34)C(=O)NC2=O)c2ccccc21 [GF109203X]
- decrease in CCK-stimulated activation of Yes by PKC inhibitor ([1]; GF109203X + CCK): 80%
- inhibition of TPA-/CCK-stimulated Yes activation (PKC inhibitor, words) ([1]; TPA and CCK as stimulants): inhibit TPA−/CCK-stimulated Yes

Molecule: CCCCCCCCCCCCCC(=O)O[C@@H]1[C@@H](C)[C@@]2(O)[C@@H](C=C(CO)C[C@]3(O)C(=O)C(C)=C[C@@H]23)[C@@H]2C(C)(C)[C@]12OC(C)=O [TPA, 12-O-tetradecanoylphorbol-13-acetate]
- Yes pY416 phosphorylation, time course, 1 min ([2]; means±S.E., 7 experiments): 153±25 % of control
- tmax (Yes pY416 phosphorylation) ([2]; 7 experiments): 2.49±0.29 min
- t1/2 (Yes pY416 phosphorylation) ([2]; means±S.E., 7 experiments): 1.25±0.24 min
- Yes pY416 phosphorylation, time course, 2.5 min ([2]; TPA, 2.5 min, means±S.E., 7 experiments, p<0.05): 266±47 % of control
- duration of increased Yes pY416 phosphorylation ([2]; sustained increase): 15 min
- association of Yes with p125FAK, PYK2, PI3K, PKD, p130Cas, Shc and PKCδ (Co-IP) [3]: produced an increase in the association of Yes
- association of Yes with Raf, Cbl or ERK1/2 (Co-IP) ([3]; data not shown): not with Raf, Cbl or ERK1/2
- association between Yes and PI3K [3]: stimulated an association between Yes and PI3K
- association of Yes with autophosphorylated forms pY397 p125FAK and pY402 PYK2 [3]: stimulates an association of Yes with each of their specific autophosphorylated forms
- direct association of Raf, Cbl or ERK1/2 with Yes, reverse Co-IP [3]: did not obtained any stimulated direct association with Yes
- association of Yes with Cbl or Erk 1/2 (Co-IP), discussion [3]: not with Cbl or Erk 1/2
- association of Yes with focal adhesion kinases, PKCδ, Shc, p130Cas, PI3K, PTEN and PKD (Co-IP) [3]: stimulate the association of Yes
- association of Lyn with PKC-δ, Shc, p125FAK and Pyk-2 [4]: stimulated its association with PKC-δ, Shc, p125FAK and Pyk-2
- association of PKC-δ and Src [5]: neither TPA nor carbachol stimulated the association of PKC-δ and Src

Molecule: C/C=C(/C)C(=O)O[C@H]1C(C)=C2[C@H]([C@@H]1OC(=O)CCCCCCC)[C@@](C)(OC(C)=O)C[C@H](OC(=O)CCC)[C@@]1(O)[C@H]2OC(=O)[C@@]1(C)O [Thapsigargin]
- inhibition of TPA-/CCK-stimulated Yes activation (thapsigargin, words) [6]: inhibit TPA−/CCK-stimulated Yes
- inhibition of TPA-/CCK-stimulated Yes activation (thapsigargin, words) ([6]; listed as thapsigargin): did not completely inhibit CCK-stimulated Yes activation
- reduction of CCK-stimulated Yes activation by thapsigargin (Ca2+ depletion) ([6]; thapsigargin, calcium-depleting conditions, + CCK): 71%
- inhibition of CCK-stimulated [Ca2+]i increase [7]: completely inhibit

Molecule: C[N+](C)(C)CCOC(N)=O [carbachol]
- Lyn activation in pancreatic acinar cells [8]: activated
- association of PKC-δ and Src [5]: neither TPA nor carbachol stimulated the association of PKC-δ and Src

Molecule: COOH-terminal octapeptide of cholecystokinin [CCK]
- maximal stimulation of Y416 phosphorylation of Yes ([9]; CCK 100 nM, means±S.E., 5 experiments): 280±16 % of control
- lowest concentration with detectable increase in Y416 phosphorylation of Yes ([9]; CCK dose-response): 10 pM
- share of CCK stimulation of Yes mediated by high affinity CCK1 receptor state [9, 19]: 64%
- share of CCK stimulation of Yes mediated by low affinity CCK1 receptor state [9, 19]: 36%
- Yes pY416 phosphorylation, time course, 1 min ([2]; means±S.E., 7 experiments): 310±43 % of control
- tmax (Yes pY416 phosphorylation) ([2]; 7 experiments): 1 min and 0.98±0.14 min
- t1/2 (Yes pY416 phosphorylation) ([2]; means±S.E., 7 experiments): 0.309±0.042 min and 0.31±0.04 min
- Yes pY416 phosphorylation, time course, 30 s ([2]; CCK, 30-second incubation, means±S.E., 7 experiments, p<0.05): 278±27 % of control
- association of Yes with p125FAK (Co-IP), low CCK ([3]; CCK 100 pM and 0.1 nM, 2.5 min): not with ^p125FAK
- association of Yes with Raf, Cbl or ERK1/2 (Co-IP), low CCK ([3]; CCK 100 pM and 0.1 nM, data not shown): with Raf, Cbl or ERK1/2 (data not shown)
- association of Yes with p125FAK, PYK2, PI3K, PKD, p130Cas, Shc and PKCδ (Co-IP) [3]: produced an increase in the association of Yes
- association of Yes with Raf, Cbl or ERK1/2 (Co-IP) ([3]; data not shown): not with Raf, Cbl or ERK1/2
- association between Yes and PI3K [3]: stimulated an association between Yes and PI3K
- association of Yes with autophosphorylated forms pY397 p125FAK and pY402 PYK2 [3]: stimulates an association of Yes with each of their specific autophosphorylated forms
- direct association of Raf, Cbl or ERK1/2 with Yes, reverse Co-IP [3]: did not obtained any stimulated direct association with Yes
- association of Yes with Cbl or Erk 1/2 (Co-IP), discussion [3]: not with Cbl or Erk 1/2
- association of Yes with focal adhesion kinases, PKCδ, Shc, p130Cas, PI3K, PTEN and PKD (Co-IP) [3]: stimulate the association of Yes
- Lyn activation in pancreatic acinar cells [8]: activated
- activation of Yes through CCK2 receptors ([10]; rat pancreatic acinar cell line AR42J): activate Yes through CCK2 receptors
- association of Lyn with PKC-δ, Shc, p125FAK and Pyk-2 [4]: stimulated its association with PKC-δ, Shc, p125FAK and Pyk-2

Molecule: Endothelin-1: interacts with ET-1 and ET-3 receptors in the pancreatic acinar cell
- Lyn activation in pancreatic acinar cells [8]: weakly stimulated
- SFK activation by endothelin ([11]; different cells): activates SFKs in different cells
- Fyn activation by endothelin ([12]; endothelial cells): activated the SFK Fyn
- Src inhibition by endothelin ([13]; endothelial cells): inhibited
- Yes activity with endothelin ([10]; endothelial cells): unaltered
- Hck inhibition by endothelin [14]: inhibited
- activation of PLC cascades or adenylate cyclase [15]: does not activate PLC cascades nor activate adenylate cyclase
- activation of PLC cascades or adenylate cyclase ([15]; listed as endothelin): does not stimulate phospholipase C or adenylate cyclase

Molecule: Epidermal growth factor (NSNTGCPPSYDGYCLNGGVCMYVESVDRYVCNCVIGYIGERCQHRDLRWWKLR; UniProt P07522 974-1026, looked up) [EGF]
- pS473 Akt phosphorylation [16]: stimulated pS473 Akt phosphorylation
- cSrc activation [17]: activate the SFK, cSrc
- activation of Yes by EGF and PDGF [10]: stimulated activation of Yes

Molecule: Gastrin
- pY416 Yes phosphorylation by gastrin [18]: did not produce any increase in pY416 Yes phosphorylation

Molecule: Secretin: activates adenylate cyclase in rat pancreatic acini
- Lyn activation in pancreatic acinar cells [8]: weakly stimulated
- SFK activation by secretin ([11]; other studies): activated the SFKs
- adenylate cyclase activation [15]: activates adenylate cyclase

Molecule: basic fibroblast growth factor [bFGF]
- pS473 Akt phosphorylation [16]: stimulated pS473 Akt phosphorylation
- SFK activation in pancreatic acinar cells ([11]; bFGF, pancreatic acinar cells): not activate SFK
- cSrc activation [17]: activate the SFK, cSrc

Molecule: bombesin
- Lyn activation in pancreatic acinar cells [8]: activated

Molecule: insulin-like growth factor 1 [IGF-1]
- pS473 Akt phosphorylation [16]: stimulated pS473 Akt phosphorylation
- Src activation by IGF ([13]; differentiating preadipocytes): stimulates Src activation

Molecule: insulin: pancreatic growth factor
- pS473 Akt phosphorylation [16]: stimulated pS473 Akt phosphorylation
- SFK activation by insulin ([11]; skeletal muscle cells): stimulates SFK activation
- Fyn activation by insulin ([12]; ovarian cells): stimulates Fyn activation

Molecule: platelet-derived growth factor [PDGF]
- pS473 Akt phosphorylation [16]: stimulated pS473 Akt phosphorylation
- cSrc activation [17]: activate the SFK, cSrc
- activation of Yes by EGF and PDGF [10]: stimulated activation of Yes

Molecule: vasoactive intestinal peptide [VIP]
- adenylate cyclase activation [15]: activates adenylate cyclase
